From ChEMBL document CHEMBL3102712, “Targeting the Warburg Effect in cancer; relationships for 2-arylpyridazinones as inhibitors of the key glycolytic enzyme 6-phosphofructo-2-kinase/2,6-bisphosphatase 3 (PFKFB3)” (Bioorg Med Chem, 2014)
Activity calls are given as the source filed them. No cut-off for these calls is given here.

Columns and labels:
[1] = Solubility of the compound; assay type: physicochemical
[2] = biological target: T1, 6-phosphofructo-2-kinase/fructose-2,6-bisphosphatase 3 (Homo sapiens, UniProt Q16875); test: Inhibition of PFKFB3 (unknown origin)
T1 sequence (Q16875 whole entry): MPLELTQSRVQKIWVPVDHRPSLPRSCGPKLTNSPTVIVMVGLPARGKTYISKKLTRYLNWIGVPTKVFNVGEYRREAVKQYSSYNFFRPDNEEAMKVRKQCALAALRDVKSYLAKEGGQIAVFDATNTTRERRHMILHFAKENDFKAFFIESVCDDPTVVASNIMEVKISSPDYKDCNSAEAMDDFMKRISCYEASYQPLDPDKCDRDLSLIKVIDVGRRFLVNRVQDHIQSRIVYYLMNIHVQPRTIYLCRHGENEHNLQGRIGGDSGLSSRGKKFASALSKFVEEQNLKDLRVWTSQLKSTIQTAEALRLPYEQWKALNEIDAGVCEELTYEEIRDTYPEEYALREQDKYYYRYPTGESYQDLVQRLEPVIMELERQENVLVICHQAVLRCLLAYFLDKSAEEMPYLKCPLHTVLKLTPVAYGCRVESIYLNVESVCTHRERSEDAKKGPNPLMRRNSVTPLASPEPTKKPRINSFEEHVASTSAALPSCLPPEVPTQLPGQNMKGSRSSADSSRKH

[3] = biological target: T1, 6-phosphofructo-2-kinase/fructose-2,6-bisphosphatase 3; test: Inhibition of PFKFB3-mediated glycolysis in human MDA-MB-231 cells assessed as extracellular acidification rate at 10 uM after 2 hrs; assay type: cell-based
Procedure, shortened: (§1)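 MDA-MB-231 cells were seeded at 15,000/well for 24 h, then switched to assay medium in an XF24 analyzer. After 2 baseline readings, compound (10 µM) was injected and ECAR tracked for 2 h. 2-Deoxyglucose (100 mM) was then injected as positive control and ECAR followed 32 min more. ECAR was expressed as % of baseline, with protein measured by BCA after RIPA lysis; n = 3.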

[4] = biological target: T1, 6-phosphofructo-2-kinase/fructose-2,6-bisphosphatase 3; test: Inhibition of human recombinant GST-tagged PFKFB3 expressed in Escherichia coli BL21(DE3) using fructose 6-phosphate as substrate preincubated for 30 mins before substrate addition measured after 60 mins by kinase-glo assay
Procedure, shortened: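 GST-tagged human PFKFB3 was purified on glutathione sepharose. The compound was preincubated with enzyme for 30 min at 30 °C in 40 mM Tris pH 7.5, 20 mM MgCl2, 0.1 mg/mL BSA. ATP and F6P were then added in buffer containing 25 µM ATP and 1.25 mM F6P, for 60 min at 30 °C. Remaining ATP was read by Kinase-Glo luminescence. IC50 came from nonlinear regression, mean ± SD of ≥3 independent experiments.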

[5] = biological target: T1, 6-phosphofructo-2-kinase/fructose-2,6-bisphosphatase 3; details: 250 uM
[6] = biological target: T1, 6-phosphofructo-2-kinase/fructose-2,6-bisphosphatase 3; test: Inhibition of PFKFB3-mediated glycolysis in human MDA-MB-231 cells assessed as extracellular acidification rate at 10 uM after 60 mins; assay type: cell-based; procedure, shortened: as §1
[7] = biological target: T1, 6-phosphofructo-2-kinase/fructose-2,6-bisphosphatase 3; test: Inhibition of PFKFB3 in human HeLa cells assessed as reduction of fructose 2,6-bisphosphate level at IC50 after 8 hrs; assay type: cell-based
[8] = biological target: T1, 6-phosphofructo-2-kinase/fructose-2,6-bisphosphatase 3; test: Inhibition of PFKFB3 in human HeLa cells assessed as reduction of lactate secretion at IC50 after 8 hrs; assay type: cell-based

O=C(c1ccncc1)c1cc2c(ccc3ccccc32)[nH]1
solubility [1]: Insoluble
IC50 [2]: > 1000 µM

CC(=O)c1nnn(-c2cnn(-c3ccccc3)c(=O)c2Br)c1C
inhibition [3]: inactive
IC50 [4]: 7.4 µM

NC(=O)CNc1cnn(-c2ccccc2)c(=O)c1Br
IC50 [4]: > 1000 µM

CC(=O)c1nnn(-c2cnn(-c3ccc(C#N)cc3)c(=O)c2Br)c1C
IC50 [4]: 8.4 µM

CC(=O)c1nnn(-c2cnn(-c3ccccc3)c(=O)c2Cl)c1C
IC50 [4]: 26 µM

N#Cc1cccc2c1CCN(c1cnn(-c3ccccc3)c(=O)c1Br)C2
IC50 [4]: > 500 µM

CC(=O)c1nnn(-c2cnn(Cc3ccccc3)c(=O)c2Br)c1C
IC50 [4]: 3.4 µM

O=c1c(Br)c(N2CC3(COC3)C2)cnn1-c1ccccc1
IC50 [4]: > 1000 µM

O=C(/C=C/c1ccc2ccccc2n1)c1ccncc1
inhibition [5]: 26%
IC50 [4]: > 1000 µM

O=c1c(Br)c(N2CCOCC2)cnn1-c1ccccc1
IC50 [4]: > 1000 µM

CC(=O)c1nnn(-c2cnn(-c3ccc(OC(F)(F)F)cc3)c(=O)c2Br)c1C
IC50 [4]: 9.1 µM
inhibition [6]: 30%

CC(=O)c1nnn(-c2cnn(CCc3ccccc3)c(=O)c2Br)c1C
IC50 [4]: 2.6 µM

CC(=O)c1nnn(-c2cnn(-c3ccccc3)c(=O)c2I)c1C
IC50 [4]: 13 µM

CCOC(=O)c1cn(-c2cnn(-c3ccccc3)c(=O)c2N2CC3(COC3)C2)nn1
IC50 [4]: 55 µM

CC(=O)c1nnn(-c2cnn(Cc3ccc(NCCN(C)C)cc3)c(=O)c2Br)c1C
IC50 [4]: > 500 µM

CC(=O)c1nnn(-c2cnn(Cc3ccc(I)cc3)c(=O)c2Br)c1C
IC50 [4]: 8.7 µM

CC(=O)c1nnn(-c2cnn(-c3ccccc3)c(=O)c2C(C)C)c1C
IC50 [4]: > 500 µM

CCOc1c(-n2nnc(C(C)=O)c2C)cnn(-c2ccccc2)c1=O
IC50 [4]: > 1000 µM

O=c1c(-c2ccc(O)cc2)coc2c(O)c(O)ccc12
inhibition [7]: 40%
inhibition [8]: > 30%

CC(=O)c1nnn(-c2cnn(Cc3ccccc3)c(=O)c2)c1C
IC50 [4]: > 10000 µM

CC(=O)c1nnn(-c2cnn(CCCc3ccccc3)c(=O)c2Br)c1C
IC50 [4]: 11 µM
inhibition [6]: 30%

CC(=O)c1nnn(-c2cnn(-c3ccc(Cl)cc3)c(=O)c2Br)c1C
IC50 [4]: 7 µM
inhibition [6]: 30%

O=c1c(Br)c(NCC2CCCO2)cnn1-c1ccccc1 (stereo unspecified)
IC50 [4]: > 1000 µM

CC(=O)c1nnn(-c2cnn(-c3cncnc3)c(=O)c2Br)c1C
IC50 [4]: 9.6 µM
inhibition [6]: 30%

O=C(O)c1ccc(NS(=O)(=O)c2cccc3ccccc23)cc1O
IC50 [2]: 27 µM
IC50 [4]: 27 µM

O=C(/C=C/c1cccnc1)c1ccncc1
inhibition [3]: inactive
IC50 [2]: 25 µM
